Measurements pooled from the literature.
Read-out: cell growth or viability

| SMILES | cell line | method | time | measurement | result |
| --- | --- | --- | --- | --- | --- |
| COC1=C2C[C@@H](C)C[C@H](OC)[C@H](O)[C@@H](C)/C=C(\C)[C@H](OC(N)=O)[C@@H](OC)/C=C\C=C(/C)C(=O)NC(=C(c3ccccc3)C1=O)C2=O | ARPE-19 | MTT | – | IC50 | 8.3 µM |
| C1COCCN1.COc1ccc(/C=C\c2cc(I)c(OC)c(I)c2)cc1OP(=O)(O)O | SF-268 | SRB | 48 h | GI50 | 0.054 µg/mL |
| CCCc1cc(=O)n2nc(NCc3c(F)cc(Cl)cc3F)c(C#N)c2[nH]1 | CAL-51 | ATP luminescence | 72 h | IC50 | > 50 µM |
| COc1c2c(cc3c1OCO3)[C@]13C=C[C@H](OC)C[C@@H]1[N@](C2)C[C@H]3OC(=O)c1ccco1 | PANC-1 | WST-1 | – | IC50 | > 10 µM |
| C=CC(=O)Nc1cc(Nc2nccc(-c3cn(C)c4ccccc34)n2)c(OC)cc1N(C)CCN(C)C | BaF3 | – | 72 h | GI50 | 2.76 µM |
| COc1cc(C(=O)c2cc3cc(N)cc(OC)c3s2)cc(OC)c1OC | human Lymphocyte | MTT | 72 h | IC50 | > 20 µM |
| COc1c2c(cc3c1OCO3)[C@]13C=C[C@H](OC)C[C@@H]1[N@](C2)C[C@H]3OC(=O)c1ccoc1 | PANC-1 | WST-1 | – | IC50 | > 10 µM |
| COC1=C2C[C@@H](C)C[C@H](OC)[C@H](O)[C@@H](C)/C=C(\C)[C@H](OC(N)=O)[C@@H](OC)/C=C\C=C(/C)C(=O)NC(=C(C)C1=O)C2=O | ARPE-19 | MTT | – | IC50 | > 20 µM |
